Measured values: ChEMBL document CHEMBL3272122, “4-(6-Methoxy-2-naphthyl)butan-2-one and related analogues, a novel structural class of antiinflammatory compounds” (1978)
Activity calls are given as the source filed them. No cut-off for these calls is given here.

Key:
Rattus norvegicus [1] = assay: Antiinflammatory activity in Wistar rat assessed as inhibition of cotton pellet-induced granuloma formation at 50 mg/kg, po after 5 days relative to control; assay type: functional; conditions: for inhibition in vivo at 50 mg/kg: 120 h
Method in brief: (§1)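 Preweighed sterile cotton wool pellets were implanted subcutaneously in rats, one on each side of a ventral midline incision. Compounds were suspended in 0.7% methylcellulose and given orally once daily on days 0–5, starting 2–3 h before implantation; controls received vehicle (10 mL/kg). On day 6 the pellets were removed and dried at 80 °C to constant weight. Mean granuloma per rat was compared with controls by Student's t test.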

Rattus norvegicus [2] = assay: Antiinflammatory activity in Wistar rat assessed as inhibition of cotton pellet-induced granuloma formation at 3 mg/kg, po after 5 days relative to control; assay type: functional, organism-based; parameters: dose 3 mg/kg; method in brief: as §1
Rattus norvegicus [3] = species: Rattus norvegicus; assay: animal or person; conditions: Wistar, po, 120 h, read-out: INH
Rattus norvegicus [4] = species: Rattus norvegicus; assay: animal or person; conditions: po, read-out: INH
Rattus norvegicus [5] = assay: Antiinflammatory activity in rat assessed as inhibition of carrageenan-induced paw edema at 100 mg/kg, po relative to control; assay type: functional
Method in brief: (§2)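 Carrageenan paw edema in rats, compounds given orally. Edema is expressed as percent inhibition.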

Rattus norvegicus [6] = assay: Antiinflammatory activity in Wistar rat assessed as inhibition of cotton pellet-induced granuloma formation at 10 mg/kg, po after 5 days relative to control; assay type: functional; conditions: 120 h; method in brief: as §1
Rattus norvegicus [7] = assay: Antiinflammatory activity in rat assessed as inhibition of carrageenan-induced paw edema at 15 mg/kg, po relative to control; assay type: functional; method in brief: as §2
Rattus norvegicus [8] = assay: Antiinflammatory activity in rat assessed as inhibition of carrageenan-induced paw edema at 300 mg/kg, po relative to control; assay type: functional; method in brief: as §2
Rattus norvegicus [9] = assay: Antiinflammatory activity in Wistar rat assessed as inhibition of cotton pellet-induced granuloma formation at 100 mg/kg, po after 5 days relative to control; assay type: functional; conditions: 120 h; method in brief: as §1

Work on `COc1ccc2cc(CCC(C)(C)O)ccc2c1` yielded an inhibition in vivo at 50 mg/kg (Rattus norvegicus [1]) of 3%.

In the case of `COc1ccc2cc([C@H](C)C(=O)O)ccc2c1` [NAPROXEN], the inhibition (Rattus norvegicus [2]) is reported as “inactive”, the inhibition in vivo at 30 mg/kg (Rattus norvegicus [3]) is reported as 46% and the inhibition in vivo at 6 mg/kg (Rattus norvegicus [4]) is reported as 30%.

Compound `COc1ccc(CCC(C)=O)c2ccccc12` has an inhibition in vivo at 50 mg/kg (Rattus norvegicus [1]) of 0%.

For `COc1ccc2cc(CCC3(C)OCCO3)ccc2c1`, the inhibition in vivo at 50 mg/kg (Rattus norvegicus [1]) was 22%.

`CC(=O)CC(C)c1ccc2cc(C)ccc2c1` (stereo not drawn) gave an inhibition in vivo at 50 mg/kg (Rattus norvegicus [1]) of 11%.

`CC(=O)CCc1ccc2ccccc2c1` gave an inhibition in vivo at 50 mg/kg (Rattus norvegicus [1]) of 20%.

Work on `CC(=O)/C=C/c1ccc2cc(C)ccc2c1` yielded an inhibition in vivo at 50 mg/kg (Rattus norvegicus [1]) of 29%.

With `CNC(=O)Oc1ccc2cc(CCC(C)=O)ccc2c1` the inhibition in vivo at 50 mg/kg (Rattus norvegicus [1]) was 21% and the inhibition (Rattus norvegicus [2]) was “inactive”.

In the case of `CC(=O)CCc1ccc2cc(OC(C)=O)ccc2c1`, the inhibition in vivo at 50 mg/kg (Rattus norvegicus [1]) is reported as 2%.

With `COc1ccc2ccccc2c1CCC(C)=O` the inhibition in vivo at 50 mg/kg (Rattus norvegicus [1]) was 10%.

`COc1ccc2cc(CCC(C)OC(=O)CC(C)(C)CC(=O)O)ccc2c1` (stereo not drawn) showed an inhibition in vivo at 50 mg/kg (Rattus norvegicus [1]) of 26%.

For `COc1ccc2cc(CCC(C)OC(=O)c3cc(OC)c(OC)c(OC)c3)ccc2c1` (stereo not drawn), the inhibition in vivo at 50 mg/kg (Rattus norvegicus [1]) was 41%.

`Cc1ccc2cc(CCC(C)O)ccc2c1` (stereo not drawn) gave an inhibition in vivo at 50 mg/kg (Rattus norvegicus [1]) of 35%.

Work on `COc1ccc2cc(C(C)CC(C)=O)ccc2c1` (stereo not drawn) yielded an inhibition in vivo at 50 mg/kg (Rattus norvegicus [1]) of 24% and an inhibition in vivo at 100 mg/kg (Rattus norvegicus [5]) of 36%.

`COc1ccc2cc(CC/C(C)=N\O)ccc2c1` was tested, and the inhibition in vivo at 50 mg/kg (Rattus norvegicus [1]) was 15%.

`C[C@]12CCC(=O)C=C1CC[C@@H]1[C@@H]2[C@@H](O)C[C@@]2(C)[C@H]1CC[C@]2(O)C(=O)CO` [HYDROCORTISONE] was tested, and the inhibition in vivo at 10 mg/kg (Rattus norvegicus [6]) was 30% and the inhibition (Rattus norvegicus [2]) was “inactive”.

`CC(=O)CCc1ccc2cc(O)ccc2c1` was tested, and the inhibition in vivo at 50 mg/kg (Rattus norvegicus [1]) was 5%.

Compound `CC(=O)CCc1ccc2cc(C)ccc2c1` has an inhibition in vivo at 50 mg/kg (Rattus norvegicus [1]) of 34%.

For `COc1ccc2cc(CCC(C)O)ccc2c1` (stereo not drawn), the inhibition in vivo at 50 mg/kg (Rattus norvegicus [1]) was 32%.

Work on `COc1ccc2cc(CC(C)C(C)=O)ccc2c1` (stereo not drawn) yielded an inhibition in vivo at 50 mg/kg (Rattus norvegicus [1]) of 7%.

`CC(=O)CCc1ccc2cc(Cl)ccc2c1` was tested, and the inhibition in vivo at 50 mg/kg (Rattus norvegicus [1]) was 53%.

`COc1ccc2cc(CCC(C)=O)ccc2c1` [NABUMETONE] was tested, and the inhibition in vivo at 50 mg/kg (Rattus norvegicus [1]) was 39% and the inhibition in vivo at 15 mg/kg (Rattus norvegicus [7]) was 37%.

With `COc1ccc2cc(CC(=O)O)ccc2c1` the inhibition (Rattus norvegicus [1]) was “Active”.

For `CCOc1ccc2cc(CCC(C)=O)ccc2c1`, the inhibition in vivo at 50 mg/kg (Rattus norvegicus [1]) was 12%.

With `COc1ccc2cc(/C=C/C(C)=O)ccc2c1` the inhibition in vivo at 50 mg/kg (Rattus norvegicus [1]) was 18% and the inhibition in vivo at 100 mg/kg (Rattus norvegicus [5]) was 50%.

`COc1ccc2cc(CCC(C)OC(C)=O)ccc2c1` (stereo not drawn) was tested, and the inhibition in vivo at 50 mg/kg (Rattus norvegicus [1]) was 38%.

`CCC(=O)CCc1ccc2cc(OC)ccc2c1` was tested, and the inhibition in vivo at 50 mg/kg (Rattus norvegicus [1]) was 7%.

For `CC(=O)Oc1ccccc1C(=O)O` [ASPIRIN], the inhibition in vivo at 300 mg/kg (Rattus norvegicus [8]) was 31%, the inhibition in vivo at 100 mg/kg (Rattus norvegicus [9]) was 5% and the inhibition (Rattus norvegicus [2]) was “inactive”.

With `CCC(CC(C)=O)c1ccc2cc(OC)ccc2c1` (stereo not drawn) the inhibition in vivo at 50 mg/kg (Rattus norvegicus [1]) was 20%.
